Source: ChEMBL document CHEMBL3228012, “Actinomycin D oxazinones as improved antitumor agents” (1979)
Values after ≈ are worked out from the molar mass of the structure shown. Active and inactive are the calls of the source. The rule behind the calls is not given here. Starred links: 1 amine or outer side, 2 acyl side, 3 side chain; linkers in the order of their positions; H or OH if unused. Positions of bridges follow the written chain, without caps; N, C: chain ends. Non-standard residues stand in square brackets, D forms with d. Residues, ends and D or L forms follow the SMILES beside them. Chains are numbered I, II in the order given. Actinocin(1to9) = Cc1c2oc3c(C)ccc(C(=O)[*:2])c3nc-2c(C(=O)[*:1])c(N)c1=O; NMeV = CN[C@H](C(=O)O)C(C)C; Sar = CNCC(=O)O

Legend:
Calf thymus DNA [1] = assay: Binding affinity to calf thymus DNA in 0.15 M NaCl-0.01 M phosphate buffer at pH 7.3 at 37 degC incubated for 30 mins; conditions: Bos taurus
Calf thymus DNA [2] = assay: Binding affinity to calf thymus DNA in 0.01 M phosphate buffer at pH 7 at 20 degC incubated for 5 mins; format: nucleic-acid assay; conditions: Bos taurus
Procedure, shortened: (§1)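 Compounds were mixed with calf thymus DNA, and binding was monitored by difference absorption spectra with and without DNA. Binding to DNA was judged from a bathochromic shift of λmax with hypochromicity.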

P388 [3] = assay: Antitumor activity against mouse P388 cells allografted in mouse BDF1 mouse assessed as increase in survival >50 days at 300 ug/kg, ip for 4 days
Calf thymus DNA [4] = assay: Binding affinity to calf thymus DNA in 0.15 M NaCl-0.01 M sodium phosphate buffer at pH 7.3 at 37 degC incubated for 30 mins; format: nucleic-acid assay; conditions: Bos taurus
Procedure, shortened: as §1

CCRF-CEM = assay: Antitumor activity against human CCRF-CEM cells assessed as growth inhibition after 48 hrs; format: functional; conditions: read-out: ID50 (the source's name)
Procedure, shortened: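 Human leukemic lymphoblasts were grown in continuous spinner suspension culture. Compounds were exposed for 48 h. ID50 was taken as the concentration in ng/mL giving 50% growth inhibition.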

P388 [5] = assay: Antitumor activity against mouse P388 cells allografted in mouse BDF1 mouse assessed as increase in survival time of mouse at 300 ug/kg, ip for 4 days relative to untreated control; conditions: 96 h
Calf thymus DNA [6] = assay: Binding affinity to calf thymus DNA in 0.15 M NaCl-0.01 M sodium phosphate buffer at pH 7.3 at 37 degC incubated for 5 mins; format: nucleic-acid assay; conditions: Bos taurus
Procedure, shortened: as §1

P388 [7] = assay: Antitumor activity against mouse P388 cells allografted in mouse BDF1 mouse assessed as increase in survival >50 days at 150 ug/kg, ip for 4 days
P388 [8] = assay: Antitumor activity against mouse P388 cells allografted in mouse BDF1 mouse assessed as increase in survival time of mouse at 150 ug/kg, ip for 4 days relative to untreated control; conditions: 96 h
P388 [9] = assay: Antitumor activity against mouse P388 cells allografted in mouse BDF1 mouse assessed as increase in survival time of mouse at 50 ug/kg, ip for 4 days relative to untreated control; conditions: 96 h
P388 [10] = assay: Antitumor activity against mouse P388 cells allografted in mouse BDF1 mouse assessed as increase in survival >50 days at 75 ug/kg, ip for 4 days
P388 [11] = assay: Antitumor activity against mouse P388 cells allografted in mouse BDF1 mouse assessed as survival time of mouse at 150 ug/kg, ip for 4 days (reference value: 11.5 days)
P388 [12] = assay: Antitumor activity against mouse P388 cells allografted in mouse BDF1 mouse assessed as survival time of mouse at 50 ug/kg, ip for 4 days (reference value: 11.5 days)
P388 [13] = assay: Antitumor activity against mouse P388 cells allografted in mouse BDF1 mouse assessed as survival time of mouse at 75 ug/kg, ip for 4 days (reference value: 11.5 days)
P388 [14] = assay: Antitumor activity against mouse P388 cells allografted in mouse BDF1 mouse assessed as increase in survival >50 days at 50 ug/kg, ip for 4 days
P388 [15] = assay: Antitumor activity against mouse P388 cells allografted in mouse BDF1 mouse assessed as increase in survival time of mouse at 75 ug/kg, ip for 4 days relative to untreated control; conditions: 96 h
P388 [16] = assay: Antitumor activity against mouse P388 cells allografted in mouse BDF1 mouse assessed as survival time of mouse at 300 ug/kg, ip for 4 days (reference value: 11.5 days)
P388 [17] = assay: Antitumor activity against mouse P388 cells allografted in mouse BDF1 mouse assessed as complete suppression of tumor on day 307 at 150 ug/kg, ip for 4 days

Compound	Activity (Calf thymus DNA [1])	Activity (Calf thymus DNA [2])	Activity (P388 [3])	Activity (Calf thymus DNA [4])	IC50 (CCRF-CEM) [µg/mL]	survival at 0.3 mg/kg (P388 [5]) [%]	Activity (Calf thymus DNA [6])	Activity (P388 [7])	Percent increase in survival time vs untreated control at 0.15 mg/kg (P388 [8]) [%]	survival at 0.05 mg/kg (P388 [9]) [%]	Activity (P388 [10])	MST (P388 [11]) [days]	MST (P388 [12]) [days]	MST (P388 [13]) [days]	Activity (P388 [14])	survival at 0.15 mg/kg (P388 [8]) [%]	survival at 0.075 mg/kg (P388 [15]) [%]	MST (P388 [16]) [days]	Activity (P388 [17])
Cc1ccc(C(=O)N[C@@H]2C(=O)N[C@H](C(C)C)C(=O)N3CCC[C@H]3C(=O)N(C)CC(=O)N(C)[C@@H](C(C)C)C(=O)O[C@@H]2C)c2c1Oc1c(c(C(=O)N[C@@H]3C(=O)N[C@H](C(C)C)C(=O)N4CCC[C@H]4C(=O)N(C)CC(=O)N(C)[C@@H](C(C)C)C(=O)O[C@@H]3C)c3nc(CCC(=O)O)c(=O)oc3c1C)N2	Active	inactive	inactive	Active	0.028 (≈ 20.5 nM)	159	inactive												
Cc1ccc(C(=O)N[C@@H]2C(=O)N[C@H](C(C)C)C(=O)N3CCC[C@H]3C(=O)N(C)CC(=O)N(C)[C@@H](C(C)C)C(=O)O[C@@H]2C)c2c1Oc1c(c(C(=O)N[C@@H]3C(=O)N[C@H](C(C)C)C(=O)N4CCC[C@H]4C(=O)N(C)CC(=O)N(C)[C@@H](C(C)C)C(=O)O[C@@H]3C)c3nc(C)c(=O)oc3c1C)N2	Active	inactive		Active	0.012 (≈ 9.16 nM)		inactive	inactive	155										
Cc1ccc(C(=O)N[C@@H]2C(=O)N[C@H](C(C)C)C(=O)N3CCC[C@H]3C(=O)N(C)CC(=O)N(C)[C@@H](C(C)C)C(=O)O[C@@H]2C)c2c1Oc1c(c(C(=O)N[C@@H]3C(=O)N[C@H](C(C)C)C(=O)N4CCC[C@H]4C(=O)N(C)CC(=O)N(C)[C@@H](C(C)C)C(=O)O[C@@H]3C)c3ncc(=O)oc3c1C)N2	Active	inactive		Active	0.024 (≈ 18.5 nM)		inactive	inactive	169										
Cc1c2oc3c(C)ccc(C(=O)N[C@@H]4C(=O)N[C@H](C(C)C)C(=O)N5CCC[C@H]5C(=O)N(C)CC(=O)N(C)[C@@H](C(C)C)C(=O)O[C@@H]4C)c3nc-2c(C(=O)N[C@@H]2C(=O)N[C@H](C(C)C)C(=O)N3CCC[C@H]3C(=O)N(C)CC(=O)N(C)[C@@H](C(C)C)C(=O)O[C@@H]2C)c(N)c1=O [DACTINOMYCIN] (I: T[dV]P[Sar][NMeV] / II: T[dV]P[Sar][NMeV]; ester I:1-I:C, II:1-II:C; linker I:N-II:N via Actinocin(1to9))					0.01 (≈ 7.97 nM)			inactive		141	inactive	8	28	30	inactive	-31	149		
Cc1ccc(C(=O)N[C@@H]2C(=O)N[C@H](C(C)C)C(=O)N3CCC[C@H]3C(=O)N(C)CC(=O)N(C)[C@@H](C(C)C)C(=O)O[C@@H]2C)c2c1Oc1c(c(C(=O)N[C@@H]3C(=O)N[C@H](C(C)C)C(=O)N4CCC[C@H]4C(=O)N(C)CC(=O)N(C)[C@@H](C(C)C)C(=O)O[C@@H]3C)c3nc(CC(=O)O)c(=O)oc3c1C)N2	Active	inactive		Active	0.012 (≈ 8.87 nM)		inactive	inactive	140										
CCc1nc2c(C(=O)N[C@@H]3C(=O)N[C@H](C(C)C)C(=O)N4CCC[C@H]4C(=O)N(C)CC(=O)N(C)[C@@H](C(C)C)C(=O)O[C@@H]3C)c3c(c(C)c2oc1=O)Oc1c(C)ccc(C(=O)N[C@@H]2C(=O)N[C@H](C(C)C)C(=O)N4CCC[C@H]4C(=O)N(C)CC(=O)N(C)[C@@H](C(C)C)C(=O)O[C@@H]2C)c1N3	Active	inactive	inactive	Active	0.012 (≈ 9.07 nM)	126	inactive		204		inactive	35		29			152	26	Active
